The subject of data set [1] is Ovis aries. In words: Antihelmethic activity expressed as the percentage of worms eliminated in the feces in sheep […] at subcuteneous dose of 30 mg/kg against Lungworm Dictyocaulus filaria. The class given is functional. Put shortly: (§1)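 Sheep given a single dose, oral or subcutaneous. Total daily feces collected for 4 days after treatment and examined for expelled worms. Necropsy at day 7 after dosing; lungs, liver and gastrointestinal tract removed and remaining worms identified. Activity calculated by comparing worms passed in feces with those remaining at autopsy. Single animals per test unless otherwise indicated.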

For data set [2], the system named is Ovis aries. In words: Anthelmintic activity against adult liver fluke (Fasciola hepatica) in sheep, after peroral administration of 15 mg/kg was determined. The class given is functional. Particulars: route oral. In outline: (§2)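 Sheep dosed with a single oral dose. Fecal fluke egg output monitored after treatment. Animals necropsied only if the fecal egg count fell. Postmortem Fasciola hepatica burdens compared with untreated control sheep (mean of 10 controls). Single animals per test unless otherwise indicated, with group size given in parentheses. I denotes no effect on fecal fluke egg output.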

Data set [3] has as its system Ovis aries. Put plainly: Antihelmethic activity expressed as the percentage of worms eliminated in the feces in sheep small intestine at peroral dose of 15 mg/kg against Capillaria species. The class given is functional. Particulars: route oral. Put shortly:
as §1

In data set [4] the test system is Mus musculus. Put plainly: Nematocidal activity against Nematospiroides dubius induced necropsy in mouse, after oral administration of 100 mg/kg. The class given is functional. In outline: (§3)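 Seven-week-old female LACA mice infected orally with 100 N. dubius L3 larvae; single gavage dose given at day 10 of infection, groups of four mice; necropsy 4 days later; percent activity from worm burdens of treated versus untreated groups.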

The subject of data set [5] is Ovis aries. Put plainly: Antihelmethic activity expressed as the percentage of worms eliminated in the feces in sheep small intestine at subcuteneous dose of 30 mg/kg against Cooperia curticei. The class given is functional. Put shortly:
as §1

The test system of data set [6] is Mus musculus. Put plainly: Nematocidal against Nematospiroides dubius in mouse was determined at 100 mg/kg peroral dose of compound. The class given is functional. Particulars: route oral. Put shortly:
as §3

The test system of data set [7] is Mus musculus. Put plainly: Nematocidal against Nematospiroides dubius in mouse was determined at 50 mg/kg peroral dose of compound. The class given is functional. Particulars: route oral. Put shortly:
as §3

Data set [8] relates to Ovis aries. In words: Antihelmethic activity expressed as the percentage of worms eliminated in the feces in sheep large bowl at peroral dose of 15 mg/kg against chabertia ovina. In kind it is functional. Particulars: route oral. Put shortly:
as §1

The test system of another data set is Fasciola hepatica. Put plainly: Anthelmintic activity against adult liver fluke (Fasciola hepatica) in sheep following 30 mg/kg p.o. In kind it is functional. To be noted: route oral. In outline: as §2
Data set [9] has as its system Ovis aries. In words: Toxic activity expressed as the percentage against liver fluke in the sheep at 300 mg/kg peroral administration of dose; no toxic symptoms observed. Particulars: in vivo, po. In kind it is ADME, organism-based. On the set-up: dose 300 mg/kg, route oral.
The test system of data set [10] is Ovis aries. In words: Antihelmethic activity expressed as the percentage of worms eliminated in the feces in sheep abomasum at peroral dose of 30 mg/kg against Trichostrongylus axei. The class given is functional. Particulars: route oral. Put shortly:
as §1

A further data set has as its system Felis catus. Put plainly: Antihelmethic activity expressed as the percentage of worms eliminated in the feces in cat tapeworm at peroral dose of 30 mg/kg; worms expelled and no futher segments appeared in the feces for the duration of the test. In kind it is functional, organism-based. Details: dose 30 mg/kg.
Data set [11] is filed under the species Ovis aries. In words: Antihelmethic activity expressed as the percentage of worms eliminated in the feces in sheep species. In kind it is functional. Put shortly:
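Sheep; total daily faeces collected for 4 days after treatment and searched for expelled worms; necropsy 7 days post-dose with lungs, liver and GI tract examined and worms identified; activity from worms passed in faeces versus worms remaining in host at autopsy.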

Data set [12] concerns Ovis aries. In words: Antihelmethic activity expressed as the percentage of worms eliminated in the feces in sheep small intestine at peroral dose of 15 mg/kg against Bunostomum trigonocephalum. In kind it is functional. Particulars: route oral. In outline:
as §1

The test system of data set [13] is Ovis aries. In words: Antihelmethic activity expressed as the percentage of worms eliminated in the feces in sheep small intestine at peroral dose of 30 mg/kg against Nematodirus species. In kind it is functional. To be noted: route oral. Put shortly:
as §1

Data set [14] concerns Ovis aries. In words: Antihelmethic activity expressed as the percentage of worms eliminated in the feces in sheep small intestine at peroral dose of 30 mg/kg against Strongyloides papillosus. In kind it is functional. To be noted: route oral. Put shortly:
as §1

Data on 1 compound can be found in ChEMBL document CHEMBL1123619, “Isothiourea derivatives of 6-phenyl-2,3,5,6-tetrahydroimidazo[2,1-b]thiazole with broad-spectrum anthelmintic activity” (J Med Chem, 1987).

Structures are written as SMILES.

Regarding `CS/C(=N\c1cccc(C2CN3CCSC3=N2)c1)Nc1ccc(C#N)cc1` (stereo unspecified), the Activity in the data set with Ovis aries [1] stood at 100%; with Ovis aries [2], 83%; in the data set on Ovis aries [3], 0%; with Ovis aries [5], 91%; in the data set on Mus musculus [6], 100; in the data set with Mus musculus [7], 99. For the same compound, the Activity with Ovis aries [8] is 99%; in the data set with Fasciola hepatica it was 97%; in the data set with Ovis aries [9], “no toxic symptoms”; in the data set with Ovis aries [10] it was 100%; with Felis catus, “no toxic symptoms”; in the data set listed under Ovis aries [11] it was 100%. Besides, the Activity came to 100% in the data set on Ovis aries [12], 73% in the data set with Ovis aries [13] and 100% in the data set with Ovis aries [14]. In addition, the Reduction with Mus musculus [4] is reported as 99%.
